Measured values gathered from unrelated publications.
Compare with care: the assays were run in different laboratories.
Target: Tyrosine-protein kinase SYK (SYK, Homo sapiens, UniProt P43405)

| SMILES | effect on | mode | method | tested at | measurement | value |
| --- | --- | --- | --- | --- | --- | --- |
| Oc1cccc(-c2nc(N3CCOCC3)c3oc4ncccc4c3n2)c1 | cell-free assay |  |  | 0.5 µM | remaining signal | 94.2% |
| Cc1nc(Cc2cccc(C(F)(F)F)c2)sc1-c1ccc(C(N)=O)nc1 | cell-free assay |  | competition with immobilised ligand | 1 µM | remaining binding | 100% |
| COc1cc(Nc2cnc(C#N)c(O[C@H](C)CN(C)C)n2)ncc1-c1cnn(C)c1 | enzyme activity | inhibitor | radiometric | 1 µM | remaining activity | 93% |
| Cc1ccc(C(=O)NCc2ccsc2)cc1C#Cc1cn(C(C)C)c2ncnc(N)c12 | enzyme activity | inhibitor |  | 1 µM | activity vs control | 91% |
| O=C(Nc1cnn(-c2csc(C(=O)NC3COC3)c2)c1)Nc1ccccc1Cl | enzyme activity | inhibitor |  | 5 µM | remaining activity | 101% |
| CCCS(=O)(=O)Nc1ccc(F)c(C(=O)c2c[nH]c3ncc(-c4ccc(Cl)cc4)cc23)c1F | enzyme activity | inhibitor |  | 1 µM | inhibition | < 10% |
| COc1cc2ncnc(Nc3ccc(Oc4ccccc4)cc3C)c2cc1OC | enzyme activity | inhibitor |  | 1 µM | inhibition | 1% |
| CS(=O)(=O)NCC[C@H](NC(=O)c1cncc2c1cnn2-c1ccc(F)cc1)c1ccnc(S(C)(=O)=O)c1 | cell-free assay |  | competition with immobilised ligand | 1 µM | remaining binding | 100% |
| CN(C)C1CCN(CC#Cc2nn(C3CCCC3)c3nc(NCc4ccccc4)ncc23)C1 (stereo not shown) | enzyme activity | inhibitor | FRET | 10 µM | inhibition | -1% |
| O=C(Nc1cnn(-c2csc(C(=O)NC3COC3)c2)c1)Nc1c(F)cccc1Cl | enzyme activity | inhibitor |  | 5 µM | remaining activity | 90.3% |
| Cc1ccc(NC(=O)c2ccc(C)c(C(F)(F)F)c2)cc1C#Cc1nn(C2CCC(O)CC2)c2ncnc(N)c12 (stereo not shown) | cell-free assay |  |  | 10 µM | remaining signal | 95% |
| COc1cc(Cl)c(C(=O)N[C@@H](CN[C@H]2CC[C@@H](N)CC2)Cc2ccc(C#N)cc2)cc1-c1ccc(CN[C@H](C)c2ccc(C)cc2)o1 | enzyme activity | inhibitor |  | 1 µM | remaining activity | 97% |
| CC(C)(C)c1nc2c(s1)c1nc(N)ncc1c1ccc(NS(=O)(=O)c3c(F)cccc3F)c(F)c12 | enzyme activity | inhibitor | radiometric | 1 µM | remaining activity | 95% |
| CC(=O)N1CCC(c2ccc(C(=O)NC3=NCCN3)cc2C(F)(F)F)CC1 | cell-free assay |  | competition with immobilised ligand | 1 µM | remaining binding | 100% |
| Cc1ccc(Nc2nccc(N(C)c3ccc4c(C)n(C)nc4c3)n2)cc1S(N)(=O)=O | enzyme activity | inhibitor |  | 10 µM | inhibition | 88% |
| COc1cc2c(Nc3ccc(Br)cc3F)ncnc2cc1OCC1CCN(C)CC1 | cell-free assay |  |  | 0.5 µM | remaining signal | 101% |

| SMILES | effect on | mode | method | tested at | measurement | value |
| --- | --- | --- | --- | --- | --- | --- |
| Cc1c(C(=O)O)cc(-c2ccc(C3CCNCC3)cc2)c2ccc(-c3ccc(C(F)(F)F)cc3)cc12 | cell-free assay |  | competition with immobilised ligand | 1 µM | remaining binding | 100% |
| O=C1Nc2ccc(Cl)cc2C1=Cc1cc(Cl)c(O)c(Cl)c1 | cell-free assay |  |  | 0.5 µM | remaining signal | 93.3% |
| Cn1c(=O)n(-c2ccc(C(C)(C)C#N)cc2)c2c3cc(-c4cnc5ccccc5c4)ccc3ncc21 | enzyme activity | inhibitor |  | 10 µM | remaining activity | 72% |
| CN(c1ccnc(CNc2nc(Nc3ccc4c(c3)CC(=O)N4)ncc2C(F)(F)F)n1)S(C)(=O)=O | cell-free assay |  | competition with immobilised ligand | 1 µM | remaining binding | 5.7% |
| CN1CC(Oc2cnc(C#N)cc2-c2ccn3nc(NC(=O)C4CC4)cc3c2)C1 | enzyme activity | inhibitor |  | 1 µM | inhibition | 1% |
| CCS(=O)(=O)c1cc2cc(C[C@](O)(CC(C)(C)c3ccc(F)cc3C(N)=O)C(F)(F)F)[nH]c2cn1 | cell-free assay |  | competition with immobilised ligand | 1 µM | remaining binding | 100% |
| CC(C)(C)C(=O)c1sc(NC2CCCCC2)nc1N | enzyme activity | inhibitor |  | 10 µM | remaining activity | 111% |
| O=C(CSc1nc2nccnc2c(=O)n1CCc1ccccc1)Nc1nccs1 | enzyme activity | inhibitor |  | 10 µM | inhibition | 7% |
| Nc1cnc(N2CCc3cc(S(=O)(=O)Nc4c(F)cc(Cl)cc4F)cc(N4CCCC4=O)c32)nc1 | cell-free assay |  | competition with immobilised ligand | 1 µM | remaining binding | 100% |
| FC(F)(F)Oc1cccc(-c2cnc3ccc(-c4ccncc4)nn23)c1 | enzyme activity | inhibitor | radiometric | 1 µM | activity vs control | 72% |
| CNC(=O)c1cc(Oc2ccc(NC(=O)Nc3ccc(Cl)c(C(F)(F)F)c3)cc2)ccn1 | enzyme activity | inhibitor |  | 10 µM | inhibition | -6% |
| Cn1nc(C(=O)NCc2ccc(C(=O)O)cc2)cc1-c1ccc2[nH]ccc2c1 | cell-free assay |  | competition with immobilised ligand | 0.1 µM | remaining binding | 81% |
| CC(C)(O)[C@H]1CC[C@H](Nc2ccc3ncc(-c4cccc(C(F)(F)F)c4)n3n2)CC1 | enzyme activity | inhibitor |  | 1 µM | remaining activity | 72.3% |
| Nc1ncnc2occ(-c3ccc(NC(=O)Nc4cc(C(F)(F)F)ccc4F)cc3)c12 | cell-free assay | inhibitor |  | 20 µM | remaining signal | 2.4% |
| COc1cc(/C=C/C(=O)CC(=O)/C=C/c2ccc(O)c(OC)c2)ccc1O | enzyme activity | inhibitor |  | 1 µM | activity vs control | 92% |
